Assay results published in ChEMBL document CHEMBL1287642, “Synthesis, antiviral activity and cytotoxicity evaluation of Schiff bases of some 2-phenyl quinazoline-4(3)H-ones” (Eur J Med Chem, 2010).

Tests used:
Punta Toro virus = experiment: Antiviral activity against Punta Toro virus infected in african green monkey Vero cells assessed as protection against virus-induced cytopathogenicity after 2 days; type: functional, organism-based; details: 48 h
[1] = tested on: Vesicular stomatitis virus; experiment: Antiviral activity against Vesicular stomatitis virus infected in human HEL cells assessed as protection against virus-induced cytopathogenicity after 2 days; type: functional, organism-based; details: 48 h
Human respirovirus 3 = experiment: Antiviral activity against Para influenza-3 virus infected in african green monkey Vero cells assessed as protection against virus-induced cytopathogenicity after 2 days; type: functional, organism-based; details: Human respirovirus 3, Vero, 48 h
[2] = tested on: Mammalian orthoreovirus 1; experiment: Antiviral activity against Reovirus-1 infected in african green monkey Vero cells assessed as protection against virus-induced cytopathogenicity after 2 days; type: functional, organism-based; details: Mammalian orthoreovirus 1, Vero, 48 h
[3] = Cytotoxicity against human HEL cells assessed as minimum concentration required to cause microscopically detectable alteration after 2 days; type: cell-based; details: read-out: Activity
[4] = Cytotoxicity against MDCK cells assessed as minimum concentration required to cause microscopically detectable alteration after 2 days; type: cell-based, Canis lupus familiaris; details: dog, read-out: Activity
Human alphaherpesvirus 2 = experiment: Antiviral activity against Herpes simplex virus-2 G infected in human HEL cells assessed as protection against virus-induced cytopathogenicity after 2 days; type: functional, organism-based; details: Human alphaherpesvirus 2, strain G, 48 h
Influenza B virus [5] = experiment: Antiviral activity against influenza B virus infected in MDCK cells assessed as protection against virus-induced cytopathogenicity at 100 ug/ml after 2 days; type: functional, organism-based
How it was run: (§1)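 Infected MDCK cells were treated. […] N.A. means not active at the highest concentration tested or at a subtoxic concentration.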

Influenza A virus [6] = experiment: Antiviral activity against Influenza A virus H3N2 infected in MDCK cells assessed as protection against virus-induced cytopathogenicity at 100 ug/ml after 2 days; type: functional, organism-based; how it was run: as §1
Human alphaherpesvirus 1 [7] = experiment: Antiviral activity against acyclovir-resistant TK deficient Herpes simplex virus-1 KOS infected in human HEL cells assessed as protection against virus-induced cytopathogenicity after 2 days; type: functional, organism-based; details: Human alphaherpesvirus 1, KOS, 48 h
Influenza A virus [8] = experiment: Antiviral activity against Influenza A virus H3N2 infected in MDCK cells assessed as cell viability at 100 ug/ml after 2 days by MTS assay; type: functional, organism-based
Coxsackievirus B4 [9] = experiment: Antiviral activity against Coxsackie virus B4 infected in human HeLa cells assessed as protection against virus-induced cytopathogenicity after 2 days; type: functional, organism-based; details: Enterovirus B, 48 h
[10] = Cytotoxicity against cat CRFK cells by MTS assay; type: cell-based, Felis catus
How it was run: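 In uninfected CRFK cells, the 50% cytotoxic concentration was derived from cell viability measured by the colorimetric formazan-based MTS assay.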

Sindbis virus = experiment: Antiviral activity against Sindbis virus infected in african green monkey Vero cells assessed as protection against virus-induced cytopathogenicity after 2 days; type: functional, organism-based; details: 48 h
[11] = Cytotoxicity against african green monkey Vero cells assessed as minimum concentration required to cause microscopically detectable alteration after 2 days; type: cell-based; details: chlorocebus sabaeus, read-out: Activity
[12] = Cytotoxicity against human HeLa cells assessed as minimum concentration required to cause microscopically detectable alteration after 2 days; type: cell-based; details: read-out: Activity
Influenza B virus [13] = experiment: Antiviral activity against influenza B virus infected in MDCK cells assessed as cell viability at 100 ug/ml after 2 days by MTS assay; type: functional, organism-based
MDCK = experiment: Cytotoxicity against MDCK cells by MTS assay; type: cell-based, Canis lupus familiaris; details: dog, mdck
How it was run: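 In Madin Darby canine kidney cells, the 50% cytotoxic concentration was derived from cell viability measured by the colorimetric formazan-based MTS assay.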

Human alphaherpesvirus 1 [14] = experiment: Antiviral activity against Herpes simplex virus-1 KOS infected in human HEL cells assessed as protection against virus-induced cytopathogenicity after 2 days; type: functional, organism-based; details: Human alphaherpesvirus 1, KOS, 48 h
[15] = tested on: Feline infectious peritonitis virus; experiment: Antiviral activity against Feline coronavirus FIPV infected in cat CRFK cells assessed as protection against virus-induced cytopathogenicity after 2 days by MTS assay; type: functional, cell-based; details: Alphacoronavirus 1, CRFK, 48 h
Influenza A virus [16] = experiment: Antiviral activity against influenza A virus H1N1 infected in MDCK cells assessed as cell viability at 100 ug/ml after 2 days by MTS assay; type: functional, organism-based
Felid alphaherpesvirus 1 = experiment: Antiviral activity against Feline herpes virus infected in cat CRFK cells assessed as protection against virus-induced cytopathogenicity after 2 days by MTS assay; type: functional, organism-based; details: Felid alphaherpesvirus 1, CRFK, 48 h
[17] = tested on: Vesicular stomatitis virus; experiment: Antiviral activity against Vesicular stomatitis virus infected in human HeLa cells assessed as protection against virus-induced cytopathogenicity after 2 days; type: functional, organism-based; details: 48 h
Coxsackievirus B4 [18] = experiment: Antiviral activity against Coxsackie virus B4 infected in african green monkey Vero cells assessed as protection against virus-induced cytopathogenicity after 2 days; type: functional, organism-based; details: Enterovirus B, 48 h
Influenza A virus [19] = experiment: Antiviral activity against influenza A virus H1N1 infected in MDCK cells assessed as protection against virus-induced cytopathogenicity at 100 ug/ml after 2 days; type: functional, organism-based; how it was run: as §1
[20] = tested on: Respiratory syncytial virus; experiment: Antiviral activity against Respiratory syncytial virus infected in human HeLa cells assessed as protection against virus-induced cytopathogenicity after 2 days; type: functional, organism-based; details: 48 h

C/C(=N\n1c(-c2ccccc2)nc2ccccc2c1=O)c1ccccc1
> 100 µg/mL: EC50 [1] | MCC at 48 h [3] | EC50 (Human alphaherpesvirus 2) | EC50 (Human alphaherpesvirus 1 [7]) | EC50 (Coxsackievirus B4 [9]) | MCC at 48 h [12] | CC50 (MDCK) | EC50 (Human alphaherpesvirus 1 [14]) | EC50 [17] | EC50 [20]
> 0.8 µg/mL: EC50 [15] | EC50 (Felid alphaherpesvirus 1)
> 20 µg/mL: EC50 (Punta Toro virus) | EC50 (Human respirovirus 3) | EC50 [2] | EC50 (Sindbis virus) | EC50 (Coxsackievirus B4 [18])
2.6 µg/mL: CC50 ([10]; crfk)
100 µg/mL: MCC at 48 h [4] | MCC at 48 h [11]
Not Active: EC50 (Influenza B virus [5]) | EC50 (Influenza A virus [6]) | EC50 (Influenza A virus [8]) | EC50 (Influenza B virus [13]) | EC50 (Influenza A virus [16]) | EC50 (Influenza A virus [19])

O=c1c2ccccc2nc(-c2ccccc2)n1/N=C/c1ccc(Cl)cc1
100 µg/mL: MCC at 48 h [3]
42.2 µg/mL: CC50 ([10]; crfk)
> 4 µg/mL: EC50 (Punta Toro virus) | EC50 (Human respirovirus 3) | EC50 [2] | EC50 (Coxsackievirus B4 [9]) | EC50 (Sindbis virus) | EC50 [17] | EC50 (Coxsackievirus B4 [18]) | EC50 [20]
76.4 µg/mL: CC50 (MDCK)
> 20 µg/mL: EC50 [1] | EC50 (Human alphaherpesvirus 2) | EC50 (Human alphaherpesvirus 1 [7]) | EC50 (Human alphaherpesvirus 1 [14]) | EC50 [15] | EC50 (Felid alphaherpesvirus 1)
20 µg/mL: MCC at 48 h [4] | MCC at 48 h [11] | MCC at 48 h [12]
Not Active: EC50 (Influenza B virus [5]) | EC50 (Influenza A virus [6]) | EC50 (Influenza A virus [8]) | EC50 (Influenza B virus [13]) | EC50 (Influenza A virus [16]) | EC50 (Influenza A virus [19])

N=C(N)NCCC[C@H](N)C(=O)O [ARGININE]
2.6 µg/mL: EC50 [15]
> 100 µg/mL: CC50 ([10]; CRFK cells, read-out: CC50)
1.6 µg/mL: EC50 (Felid alphaherpesvirus 1)

COc1ccccc1/C=N/n1c(-c2ccccc2)nc2ccccc2c1=O
100 µg/mL: MCC at 48 h [3] | MCC at 48 h [11]
14.4 µg/mL: CC50 ([10]; crfk)
> 20 µg/mL: EC50 (Punta Toro virus) | EC50 [1] | EC50 (Human respirovirus 3) | EC50 [2] | EC50 (Human alphaherpesvirus 2) | EC50 (Human alphaherpesvirus 1 [7]) | EC50 (Sindbis virus) | EC50 (Human alphaherpesvirus 1 [14]) | EC50 (Coxsackievirus B4 [18])
12.4 µg/mL: CC50 (MDCK)
20 µg/mL: MCC at 48 h [4] | MCC at 48 h [12]
> 4 µg/mL: EC50 (Coxsackievirus B4 [9]) | EC50 [15] | EC50 (Felid alphaherpesvirus 1) | EC50 [17] | EC50 [20]
Not Active: EC50 (Influenza B virus [5]) | EC50 (Influenza A virus [6]) | EC50 (Influenza A virus [8]) | EC50 (Influenza B virus [13]) | EC50 (Influenza A virus [16]) | EC50 (Influenza A virus [19])

Nc1ccn(C[C@@H](CO)OCP(=O)(O)O)c(=O)n1.O.O [CIDOFOVIR]
> 250 µg/mL: EC50 [1] | MCC at 48 h [3]

O=c1c2ccccc2nc(-c2ccccc2)n1/N=C/c1cccc([N+](=O)[O-])c1
13.8 µg/mL: CC50 ([10]; crfk)
> 4 µg/mL: EC50 (Punta Toro virus) | EC50 (Human respirovirus 3) | EC50 [2] | EC50 (Coxsackievirus B4 [9]) | EC50 (Sindbis virus) | EC50 [15] | EC50 (Felid alphaherpesvirus 1) | EC50 [17] | EC50 (Coxsackievirus B4 [18]) | EC50 [20]
> 20 µg/mL: EC50 [1] | EC50 (Human alphaherpesvirus 2) | EC50 (Human alphaherpesvirus 1 [7]) | EC50 (Human alphaherpesvirus 1 [14])
≥ 20 µg/mL: MCC at 48 h [3]
Not Active: EC50 (Influenza B virus [5]) | EC50 (Influenza A virus [6]) | EC50 (Influenza A virus [8]) | EC50 (Influenza B virus [13]) | EC50 (Influenza A virus [16]) | EC50 (Influenza A virus [19])
> 100 µg/mL: CC50 (MDCK)
20 µg/mL: MCC at 48 h [4] | MCC at 48 h [11] | MCC at 48 h [12]

NC(=O)c1ncn([C@@H]2O[C@H](CO)[C@@H](O)[C@H]2O)n1 [RIBAVIRIN]
22 µg/mL: EC50 [17] | EC50 [20]
> 100 µg/mL: MCC at 48 h [4]
> 250 µg/mL: EC50 [2] | MCC at 48 h [3] | EC50 (Human alphaherpesvirus 2) | EC50 (Human alphaherpesvirus 1 [7]) | EC50 (Sindbis virus) | MCC at 48 h [11] | MCC at 48 h [12] | EC50 (Human alphaherpesvirus 1 [14]) | EC50 (Coxsackievirus B4 [18])

O=c1[nH]c(=O)n([C@H]2C[C@H](O)[C@@H](CO)O2)cc1/C=C/Br [BRIVUDINE]
50 µg/mL: EC50 (Human alphaherpesvirus 2)
> 250 µg/mL: EC50 [1] | MCC at 48 h [3]
